According to ChEMBL document CHEMBL1134615, “Structure-based design and synthesis of potent matrix metalloproteinase inhibitors derived from a 6H-1,3,4-thiadiazine scaffold” (J Med Chem, 2001):

Tests used:
[1] = molecular target: Matrix metalloproteinase-9 (Homo sapiens, UniProt P14780); experiment: In vitro inhibition of human matrix metalloprotease-9
How it was run: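 Full-length PMNL pro-gelatinase from human plasma buffy coat, activated with trypsin for 10 min at 37 °C, then trypsin inactivated with TKI. […] Buffer 50 mM HEPES pH 7.0, 10 mM CaCl2, 0.02% PEG 8000, 2% DMSO, 25 °C. Inhibitor 0.005-15 µM, 30 min preincubation, triplicate. Ki from logistic IC50 by the Horovitz-Levitski method.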

[2] = molecular target: Neutrophil collagenase (Homo sapiens, UniProt P22894); experiment: Inhibitory activity against matrix metalloprotease-8
Chain of Neutrophil collagenase (P22894 whole entry, the tested form may be a part): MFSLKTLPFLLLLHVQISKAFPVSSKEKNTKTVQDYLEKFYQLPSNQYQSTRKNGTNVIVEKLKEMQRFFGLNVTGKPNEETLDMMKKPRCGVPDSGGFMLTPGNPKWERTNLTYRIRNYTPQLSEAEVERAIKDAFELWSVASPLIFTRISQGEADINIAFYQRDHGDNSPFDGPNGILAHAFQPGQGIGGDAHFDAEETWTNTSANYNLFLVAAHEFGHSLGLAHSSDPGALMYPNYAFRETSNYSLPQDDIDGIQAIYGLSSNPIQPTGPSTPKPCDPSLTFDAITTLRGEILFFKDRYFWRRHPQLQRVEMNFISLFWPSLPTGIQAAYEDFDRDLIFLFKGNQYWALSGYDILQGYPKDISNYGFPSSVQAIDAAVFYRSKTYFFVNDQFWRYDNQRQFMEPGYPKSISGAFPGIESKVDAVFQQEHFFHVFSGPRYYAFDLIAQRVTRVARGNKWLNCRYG

[3] = molecular target: Collagenase 3 (Homo sapiens, UniProt P45452); experiment: In Vitro inhibitory activity against the catalytic domain of the matrix metalloprotease-13
[4] = molecular target: T1, Matrix metalloproteinase-14 (Homo sapiens, UniProt P50281); experiment: In vitro inhibitory activity against the catalytic domain of human matrix metalloprotease-14
How it was run: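 E. coli-expressed human MMP-14 catalytic domain, activated by autocatalysis, at 0.3-5 nM. Assay buffer 50 mM HEPES pH 7.0, 10 mM CaCl2, 0.02% PEG 8000, 2% DMSO, 25 °C. […] Fluorescence ex 330/em 405 nm, triplicate. Ki derived from four-parameter logistic IC50 (Horovitz-Levitski).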

[5] = molecular target: Macrophage metalloelastase (Homo sapiens, UniProt P39900); experiment: In Vitro inhibitory activity against the catalytic domain of the matrix metalloprotease-12
Chain of Macrophage metalloelastase (P39900 whole entry, the tested form may be a part): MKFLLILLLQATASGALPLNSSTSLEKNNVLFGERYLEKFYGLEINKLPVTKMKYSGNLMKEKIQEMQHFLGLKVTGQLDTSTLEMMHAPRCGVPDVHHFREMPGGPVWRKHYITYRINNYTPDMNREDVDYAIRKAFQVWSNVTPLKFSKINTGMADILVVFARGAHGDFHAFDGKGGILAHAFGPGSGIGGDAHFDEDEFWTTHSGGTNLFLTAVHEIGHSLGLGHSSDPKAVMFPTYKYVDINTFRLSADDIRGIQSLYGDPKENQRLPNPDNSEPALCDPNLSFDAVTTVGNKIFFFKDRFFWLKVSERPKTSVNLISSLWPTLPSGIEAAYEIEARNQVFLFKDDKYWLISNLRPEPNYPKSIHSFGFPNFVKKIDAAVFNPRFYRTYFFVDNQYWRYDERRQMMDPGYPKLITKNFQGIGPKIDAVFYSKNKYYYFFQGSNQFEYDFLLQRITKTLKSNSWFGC
How it was run: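 Human MMP-12 catalytic domain, expressed in E. coli as inclusion bodies, renatured and affinity-purified. FRET assay in 50 mM HEPES/NaOH pH 7.0, 10 mM CaCl2, 0.02% PEG 8000, 2% DMSO, 25 °C. […] Inhibitor at 0.005-15 µM, 30 min preincubation, ex 330/em 405 nm, triplicate. Four-parameter logistic IC50, then Ki by the Horovitz-Levitski method.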

[6] = molecular target: 72 kDa type IV collagenase (Homo sapiens, UniProt P08253)
Chain of 72 kDa type IV collagenase (P08253 whole entry, the tested form may be a part): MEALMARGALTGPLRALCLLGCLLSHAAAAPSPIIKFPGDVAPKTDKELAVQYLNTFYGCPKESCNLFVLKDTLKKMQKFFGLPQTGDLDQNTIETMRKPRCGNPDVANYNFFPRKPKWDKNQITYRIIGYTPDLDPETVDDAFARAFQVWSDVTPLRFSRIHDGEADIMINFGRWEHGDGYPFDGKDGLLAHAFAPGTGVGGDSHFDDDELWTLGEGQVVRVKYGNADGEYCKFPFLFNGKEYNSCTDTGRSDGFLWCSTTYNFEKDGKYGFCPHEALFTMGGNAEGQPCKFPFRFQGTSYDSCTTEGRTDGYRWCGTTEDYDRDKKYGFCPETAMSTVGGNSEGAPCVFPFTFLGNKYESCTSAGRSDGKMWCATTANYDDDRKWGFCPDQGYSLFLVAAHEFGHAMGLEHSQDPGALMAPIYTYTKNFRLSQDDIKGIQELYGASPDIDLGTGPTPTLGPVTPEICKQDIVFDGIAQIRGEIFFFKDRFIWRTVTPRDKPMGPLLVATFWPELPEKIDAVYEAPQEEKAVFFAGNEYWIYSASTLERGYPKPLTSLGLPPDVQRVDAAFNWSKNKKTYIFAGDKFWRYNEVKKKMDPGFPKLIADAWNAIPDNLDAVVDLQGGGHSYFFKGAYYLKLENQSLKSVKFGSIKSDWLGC

[7] = molecular target: T1, Matrix metalloproteinase-14; experiment: In vitro inhibitory activity against the ectodomain of the human matrix metalloprotease-14
How it was run: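 Ectodomain of human MMP-14 (ΔTM) expressed in Pichia pastoris. […] Buffer 50 mM HEPES pH 7.0, 10 mM CaCl2, 0.02% PEG 8000, 2% DMSO, 25 °C. Inhibitor 0.005-15 µM, 30 min preincubation, ex 330/em 405 nm, triplicate. Ki from logistic-fit IC50 by the Horovitz-Levitski method.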

[8] = molecular target: T2, Interstitial collagenase (Homo sapiens, UniProt P03956); experiment: In vitro inhibitory activity against full-length human matrix metalloprotease-1
T2 sequence (P03956 whole entry): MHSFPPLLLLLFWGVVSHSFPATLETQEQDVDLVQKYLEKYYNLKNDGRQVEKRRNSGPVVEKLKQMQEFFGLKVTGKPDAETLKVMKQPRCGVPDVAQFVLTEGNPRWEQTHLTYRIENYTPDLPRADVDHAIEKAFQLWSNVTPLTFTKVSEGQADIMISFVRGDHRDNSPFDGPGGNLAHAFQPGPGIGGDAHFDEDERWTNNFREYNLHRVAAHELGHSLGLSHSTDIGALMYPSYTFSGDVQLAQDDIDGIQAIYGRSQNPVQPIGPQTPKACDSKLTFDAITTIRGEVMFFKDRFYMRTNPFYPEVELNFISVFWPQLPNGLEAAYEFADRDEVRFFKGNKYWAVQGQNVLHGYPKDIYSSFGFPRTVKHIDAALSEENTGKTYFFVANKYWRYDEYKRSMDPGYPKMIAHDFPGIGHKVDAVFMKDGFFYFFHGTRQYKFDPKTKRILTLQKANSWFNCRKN

[9] = molecular target: T1, Matrix metalloproteinase-14; experiment: Inhibition of matrix metalloprotease-14

Chain of Matrix metalloproteinase-9 (P14780 whole entry): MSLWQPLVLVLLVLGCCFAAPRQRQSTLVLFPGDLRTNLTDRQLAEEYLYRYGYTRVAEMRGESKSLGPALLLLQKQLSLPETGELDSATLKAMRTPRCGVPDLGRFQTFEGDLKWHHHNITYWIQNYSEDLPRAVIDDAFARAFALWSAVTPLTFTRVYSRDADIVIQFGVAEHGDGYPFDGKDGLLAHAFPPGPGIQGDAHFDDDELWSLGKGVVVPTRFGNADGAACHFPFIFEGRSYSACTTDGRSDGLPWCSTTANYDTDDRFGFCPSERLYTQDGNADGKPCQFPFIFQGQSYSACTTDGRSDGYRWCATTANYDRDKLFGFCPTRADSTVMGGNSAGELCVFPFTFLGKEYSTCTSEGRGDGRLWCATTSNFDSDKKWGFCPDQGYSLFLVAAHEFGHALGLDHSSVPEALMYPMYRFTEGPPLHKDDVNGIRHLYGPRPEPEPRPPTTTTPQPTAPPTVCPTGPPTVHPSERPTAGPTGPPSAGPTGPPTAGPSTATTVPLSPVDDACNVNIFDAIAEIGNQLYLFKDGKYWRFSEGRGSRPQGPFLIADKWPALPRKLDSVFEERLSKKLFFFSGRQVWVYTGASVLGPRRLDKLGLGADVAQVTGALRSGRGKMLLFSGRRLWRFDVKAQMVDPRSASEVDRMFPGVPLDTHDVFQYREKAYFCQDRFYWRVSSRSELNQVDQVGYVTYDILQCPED

| Structure (SMILES) | Ki [1] | Ki [2] | Ki [3] | Ki [4] | Ki [5] | Ki [6] | Ki [7] | Ki [8] | Ki [9] |
| --- | --- | --- | --- | --- | --- | --- | --- | --- | --- |
| C[C@H](NS(=O)(=O)c1ccccc1)C(=O)NC1=NN=C(C23CC4CC(CC(C4)C2)C3)CS1 | > 15000 nM | > 15000 nM | > 15000 nM | 3070 nM | 410 nM | > 15000 nM |  |  |  |
| Cc1ccc(C2=NN=C(NC(=O)[C@@H](C)NS(=O)(=O)c3ccccc3)SC2)cc1 | 210 nM | 220 nM | 320 nM | 290 nM | 90 nM | 440 nM | 150 nM | 460 nM |  |
| C[C@@H](NS(=O)(=O)c1ccccc1)C(=O)NC1=NN=C(c2ccc(Cl)cc2)CS1 | 80 nM | 150 nM | 140 nM |  | 320 nM | 500 nM | 210 nM | 210 nM | 50 nM |
| C[C@H](NS(=O)(=O)c1ccccc1)C(=O)NC1=NN=C(c2ccc(F)cc2)CS1 | 160 nM |  | 650 nM | 440 nM | 280 nM | 450 nM |  | 440 nM |  |
| CC(C)[C@H](NS(=O)(=O)c1ccccc1)C(=O)NC1=NN=C(c2ccc(Cl)cc2)CS1 | 200 nM | 780 nM | > 15000 nM | 740 nM | 380 nM | 880 nM |  |  |  |
| Cc1ccc(C2=NN=C(NC(=O)[C@H](C)NS(=O)(=O)c3ccccc3)SC2)cc1 | 160 nM | 300 nM | 620 nM | 380 nM | 110 nM | 410 nM |  |  |  |
| C[C@H](NS(=O)(=O)c1ccccc1)C(=O)NC1=NN=C(c2ccc(C(F)(F)F)cc2)CS1 | 240 nM | 260 nM | 570 nM | 580 nM | 300 nM |  | 390 nM | 430 nM |  |
| CC(C)(NS(=O)(=O)c1ccccc1)C(=O)NC1=NN=C(c2ccc(Cl)cc2)CS1 | 90 nM | 480 nM | 180 nM | 150 nM | 200 nM | 80 nM | 110 nM | 300 nM |  |
| C[C@H](NS(=O)(=O)c1cccs1)C(=O)NC1=NN=C(c2ccc(Cl)cc2)CS1 | 800 nM | 60 nM | 3810 nM | 250 nM | 360 nM | 550 nM |  |  |  |
| C[C@H](NS(=O)(=O)c1ccccc1)C(=O)NC1=NN=C(c2ccc(Br)cc2)CS1 | 160 nM | 110 nM | 370 nM |  | 440 nM | 270 nM |  |  | 340 nM |
| C[C@@H](NS(=O)(=O)c1ccccc1)C(=O)NC1=NN=C(c2ccc(Br)cc2)CS1 | 40 nM | 210 nM | 130 nM |  | 340 nM | 150 nM | 180 nM | 420 nM | 200 nM |
| C[C@H](NS(=O)(=O)Cc1ccccc1)C(=O)NC1=NN=C(c2ccc(Cl)cc2)CS1 | 40 nM | 200 nM | 120 nM | 190 nM | 480 nM | 90 nM | 180 nM | 360 nM |  |
| C[C@H](NS(=O)(=O)c1ccccc1)C(=O)NC1=NN=C(c2ccc(Cl)cc2)CS1 | 60 nM | 730 nM | 180 nM | 100 nM | 520 nM | 140 nM | 210 nM | 650 nM |  |
| C[C@@H](NS(=O)(=O)c1ccccc1)C(=O)NC1=NN=C(c2ccc(C#N)cc2)CS1 | 80 nM | 230 nM | 210 nM |  | 360 nM | 210 nM | 400 nM | 400 nM | 240 nM |
| C[C@H](NS(=O)(=O)c1ccccc1)C(=O)NC1=NN=C(c2ccc(Cl)s2)CS1 | 170 nM | 180 nM | 470 nM | 320 nM | 240 nM | 1870 nM | 200 nM | 450 nM |  |
| C[C@H](NS(=O)(=O)c1ccccc1)C(=O)NC1=NN=C(c2ccc([N+](=O)[O-])cc2)CS1 | 130 nM | 170 nM | 260 nM | 290 nM | 280 nM | 300 nM |  | 260 nM |  |
| C[C@@H](NS(=O)(=O)c1ccccc1)C(=O)NC1=NN=C(c2ccc(F)cc2)CS1 | 50 nM |  | 300 nM | 390 nM | 350 nM | 340 nM | 330 nM | 630 nM |  |
| COc1ccc(C2=NN=C(NC(=O)[C@H](C)NS(=O)(=O)c3ccccc3)SC2)cc1 | 320 nM | 180 nM | 1330 nM | 590 nM | 340 nM |  |  | 580 nM |  |
| C[C@H](NS(=O)(=O)c1ccccc1)C(=O)NC1=NN=C(c2ccc(C#N)cc2)CS1 | 80 nM | 220 nM | 250 nM |  | 370 nM | 240 nM | 400 nM | 390 nM | 240 nM |
| CC(C)[C@@H](NS(=O)(=O)c1ccccc1)C(=O)NC1=NN=C(c2ccc(Cl)cc2)CS1 | > 15000 nM | 4370 nM | > 15000 nM | 590 nM | 350 nM | 850 nM | 330 nM | 550 nM |  |
